Test results as given in ChEMBL document CHEMBL1159071, “Discovery of 4-(5-methyloxazolo[4,5-b]pyridin-2-yl)-1,4-diazabicyclo[3.2.2]nonane (CP-810,123), a novel alpha 7 nicotinic acetylcholine receptor agonist for the treatment of cognitive disorders in schizophrenia: synthesis, SAR development, and in vivo efficacy in cognition models” (J Med Chem, 2010).
Active and inactive are the calls of the source. The rule behind the calls is not given here.

Columns and labels:
[1] = Agonist activity at human alpha7 nAChR/mouse 5HT3 chimeric receptor expressed in SH-EP1 cells assessed as increase in intracellular calcium level relative to 100 uM nicotine; assay type: functional
Method in brief: (§1)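 α7-5HT3 chimera stably in SH-EP1 cells grown to confluence; loaded with Calcium Green 1 AM (2 μM final) 60 min at 37 °C. Compound added directly; calcium rise read by FLIPR (excitation 488 nm, emission >525 nm).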

Rattus norvegicus [2] = assay: Cognitive enhancement in Sprague-Dawley rat assessed as improvement of scopolamine-impaired performance at 0.32 mg/kg, sc administered 30 mins before scopolamine challenge by novel object recognition assay; assay type: functional, organism-based; set-up: dose 0.32 mg/kg
Method in brief: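 Rats habituated to the arena 3 min on day 1. Next day, 10-15 per group dosed sc with vehicle or compound, then 30 min later vehicle or (-)-scopolamine 0.2 mg/kg sc. After 30 min more, two identical objects shown 3 min; 2.5 h later one novel and one familiar object for 3 min. Exploration time per object, mean ± SEM.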

[3] = molecular target: Neuronal acetylcholine receptor subunit alpha-7 (Rattus norvegicus, UniProt Q05941); assay: Displacement of [125I]BTX from rat alpha7 nicotinic acetylcholine receptor expressed in GH4C1 cells; assay type: cell-based, GH4-C1
Method in brief: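 GH4C1 membranes (20 mM HEPES, 118 mM NaCl, 4.5 mM KCl, 2.5 mM CaCl2, 1.2 mM MgSO4, pH 7.5) incubated 2 h at 37 °C with [125I]α-bungarotoxin 0.4 nM final. Nonspecific binding with 1 μM methyllycaconitine; filtration onto PEI-treated GF/B filters. Ki = IC50/(1+[L]/KD); six-point curves in triplicate; geometric mean with 95% CI.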

[4] = molecular target: T1, 5-hydroxytryptamine receptor 3A (Mus musculus, UniProt P23979); assay: Displacement of [3H]LY278584 from mouse 5HT3 receptor expressed in HEK293 cells; assay type: cell-based
T1 sequence (P23979 whole entry): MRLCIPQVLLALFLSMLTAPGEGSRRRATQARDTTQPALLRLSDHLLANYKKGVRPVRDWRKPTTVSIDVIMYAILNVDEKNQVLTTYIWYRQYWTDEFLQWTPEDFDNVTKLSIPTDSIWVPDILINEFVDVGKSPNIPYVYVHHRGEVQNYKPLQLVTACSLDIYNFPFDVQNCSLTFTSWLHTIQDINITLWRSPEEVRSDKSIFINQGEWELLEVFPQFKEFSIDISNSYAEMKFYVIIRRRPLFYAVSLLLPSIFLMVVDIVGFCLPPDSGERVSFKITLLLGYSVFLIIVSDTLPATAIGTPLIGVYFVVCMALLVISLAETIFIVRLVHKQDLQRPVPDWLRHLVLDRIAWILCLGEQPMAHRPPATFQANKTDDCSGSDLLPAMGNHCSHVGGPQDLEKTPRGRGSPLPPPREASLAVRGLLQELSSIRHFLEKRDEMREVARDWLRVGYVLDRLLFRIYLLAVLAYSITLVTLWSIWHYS
Method in brief: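 Mouse 5-HT3A in HEK293 cell homogenate, 20 mM Tris-HCl pH 7.4 with 154 mM NaCl. [3H]LY278584 1 nM final; nonspecific binding with 10 μM ICS205-930; 60 min at 37 °C, then filtration onto PEI-soaked GF/B. Ki by Cheng-Prusoff; mean of three six-point curves in triplicate in one assay; tropisetron standard.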

[5] = Agonist activity at human alpha7 nAChR/mouse 5HT3 chimeric receptor expressed in SH-EP1 cells assessed as increase in intracellular calcium level; assay type: functional, cell-based; method in brief: as §1
[6] = molecular target: Neuronal acetylcholine receptor; alpha4/beta2 (Rattus norvegicus, UniProt P09483+P12390); assay: Displacement of [3H]nicotine from alpha4beta2 nAChR in rat brain homogenate; assay type: tissue-based
Method in brief: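 Rat brain homogenate membranes; [3H]nicotine used as radioligand. Ki taken as the average of a six-point dose-response curve run in triplicate.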

[7] = molecular target: Neuronal acetylcholine receptor; alpha3/beta4 (Homo sapiens, UniProt P30926+P32297); assay: Displacement of [3H]epibatidine from alpha3beta4 nAChR expressed in IMR32 cells; assay type: cell-based, IMR-32
Method in brief: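 Alpha3β4 binding in IMR32 cells with [3H]epibatidine radioligand. Six-point concentration-response curve run in triplicate and averaged.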

[8] = Half life in human liver microsomes; assay type: ADME, Microsome
Method in brief: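 Stability in human liver microsomes.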

[9] = Oral bioavailability in rat; assay type: ADME, organism-based; details: in vivo
[10] = molecular target: T2, Muscarinic acetylcholine receptor M4 (Homo sapiens, UniProt P08173); assay: Inhibition of muscarinic M4 receptor
T2 sequence (P08173 whole entry): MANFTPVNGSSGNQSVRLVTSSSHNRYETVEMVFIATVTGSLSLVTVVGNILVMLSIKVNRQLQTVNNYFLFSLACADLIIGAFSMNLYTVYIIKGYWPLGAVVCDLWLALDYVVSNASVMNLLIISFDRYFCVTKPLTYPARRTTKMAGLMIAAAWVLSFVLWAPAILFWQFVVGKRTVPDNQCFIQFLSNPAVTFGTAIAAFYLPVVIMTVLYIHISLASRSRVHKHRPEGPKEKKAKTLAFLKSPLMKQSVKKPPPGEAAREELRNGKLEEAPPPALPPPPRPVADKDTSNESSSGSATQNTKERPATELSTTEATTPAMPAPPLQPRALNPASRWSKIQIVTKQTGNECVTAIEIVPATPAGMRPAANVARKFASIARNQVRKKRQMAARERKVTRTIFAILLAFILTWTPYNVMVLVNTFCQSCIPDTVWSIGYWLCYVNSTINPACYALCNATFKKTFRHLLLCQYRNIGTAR

[11] = molecular target: Neuronal acetylcholine receptor subunit alpha-7 (Rattus norvegicus) (UniProt Q05941); assay: Ex vivo receptor binding at alpha7 nicotinic acetylcholine receptor in rat hippocampal brain after 30 mins by [125I]alpha-bungarotoxin binding assay; assay type: tissue-based; details: Hippocampus
Method in brief: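 Rats dosed sc with compound or vehicle, 3 per dose group; hippocampus taken 30 min later and homogenized in HEPES buffer pH 7.5. Homogenate incubated 2 h at 37 °C with 0.4 nM [125I]α-bungarotoxin. Nonspecific binding with 1 μM methyllycaconitine; filtration onto GF/B. Occupancy-versus-dose ED50 derived.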

Rattus norvegicus [12] = assay: Cognitive enhancement in Sprague-Dawley rat assessed as reversal of amphetamine-induced auditory sensory gating deficit at 0.3 mg/kg, sc; assay type: functional, organism-based; set-up: dose 0.3 mg/kg
Method in brief: (§2)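 Male Sprague-Dawley rats (250-300 g) under chloral hydrate (400 mg/kg ip), femoral vein cannulated. CA3 hippocampal field potential recorded; auditory-evoked responses averaged over 50 stimulus pairs at 10 s interstimulus interval. Gating disrupted by d-amphetamine 1 mg/kg iv; compound sc. Read-out is reversal of the amphetamine deficit; PBS vehicle; two-tailed paired t-test.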

Rattus norvegicus [13] = assay: Cognitive enhancement in Sprague-Dawley rat assessed as reversal of amphetamine-induced auditory sensory gating deficit at 1 mg/kg, sc; assay type: functional, organism-based; set-up: dose 1 mg/kg; method in brief: as §2
Rattus norvegicus [14] = assay: Cognitive enhancement in Sprague-Dawley rat assessed as reversal of amphetamine-induced auditory sensory gating deficit at 0.1 mg/kg, sc; assay type: functional, organism-based; set-up: dose 0.1 mg/kg; method in brief: as §2
Rattus norvegicus [15] = assay: Cognitive enhancement in sc dosed Sprague-Dawley rat assessed as reversal of amphetamine-induced auditory sensory gating deficits; assay type: functional; details: read-out: MED; method in brief: as §2
Rattus norvegicus [16] = assay: Cognitive enhancement in Sprague-Dawley rat assessed as augmentation of amphetamine-induced hippocampal theta oscillation at 1 mg/kg, sc; assay type: functional, organism-based; set-up: dose 1 mg/kg; details: Hippocampus

Neuronal acetylcholine receptor; alpha3/beta4, sequence (P30926 whole entry): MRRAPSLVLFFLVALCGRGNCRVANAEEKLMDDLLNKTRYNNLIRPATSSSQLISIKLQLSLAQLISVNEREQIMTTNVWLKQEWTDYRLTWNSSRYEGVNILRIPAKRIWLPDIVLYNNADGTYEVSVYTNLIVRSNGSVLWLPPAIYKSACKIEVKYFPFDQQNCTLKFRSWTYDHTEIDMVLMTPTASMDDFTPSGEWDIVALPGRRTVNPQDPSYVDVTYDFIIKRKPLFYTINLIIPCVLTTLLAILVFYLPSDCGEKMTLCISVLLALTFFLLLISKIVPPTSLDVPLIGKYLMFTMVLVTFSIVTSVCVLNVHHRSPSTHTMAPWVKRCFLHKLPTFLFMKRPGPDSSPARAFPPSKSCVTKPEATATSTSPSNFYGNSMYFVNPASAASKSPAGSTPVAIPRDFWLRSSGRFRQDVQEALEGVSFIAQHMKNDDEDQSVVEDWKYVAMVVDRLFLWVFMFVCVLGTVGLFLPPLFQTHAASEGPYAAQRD
Neuronal acetylcholine receptor; alpha3/beta4, sequence (P32297 whole entry): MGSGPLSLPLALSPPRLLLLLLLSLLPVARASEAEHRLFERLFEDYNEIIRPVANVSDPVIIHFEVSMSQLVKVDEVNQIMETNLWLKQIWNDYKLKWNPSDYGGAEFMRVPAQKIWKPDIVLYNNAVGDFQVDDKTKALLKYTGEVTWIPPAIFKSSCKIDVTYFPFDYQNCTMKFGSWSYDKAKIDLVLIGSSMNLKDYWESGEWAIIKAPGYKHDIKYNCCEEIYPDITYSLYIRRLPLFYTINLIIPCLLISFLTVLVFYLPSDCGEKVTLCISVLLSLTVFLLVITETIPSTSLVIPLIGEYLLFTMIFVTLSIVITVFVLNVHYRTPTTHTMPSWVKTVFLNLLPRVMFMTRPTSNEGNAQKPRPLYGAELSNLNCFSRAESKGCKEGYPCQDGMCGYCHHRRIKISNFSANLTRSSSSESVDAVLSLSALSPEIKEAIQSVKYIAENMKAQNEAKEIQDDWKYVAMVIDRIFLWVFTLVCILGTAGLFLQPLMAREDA
Neuronal acetylcholine receptor; alpha4/beta2, sequence (P09483 whole entry): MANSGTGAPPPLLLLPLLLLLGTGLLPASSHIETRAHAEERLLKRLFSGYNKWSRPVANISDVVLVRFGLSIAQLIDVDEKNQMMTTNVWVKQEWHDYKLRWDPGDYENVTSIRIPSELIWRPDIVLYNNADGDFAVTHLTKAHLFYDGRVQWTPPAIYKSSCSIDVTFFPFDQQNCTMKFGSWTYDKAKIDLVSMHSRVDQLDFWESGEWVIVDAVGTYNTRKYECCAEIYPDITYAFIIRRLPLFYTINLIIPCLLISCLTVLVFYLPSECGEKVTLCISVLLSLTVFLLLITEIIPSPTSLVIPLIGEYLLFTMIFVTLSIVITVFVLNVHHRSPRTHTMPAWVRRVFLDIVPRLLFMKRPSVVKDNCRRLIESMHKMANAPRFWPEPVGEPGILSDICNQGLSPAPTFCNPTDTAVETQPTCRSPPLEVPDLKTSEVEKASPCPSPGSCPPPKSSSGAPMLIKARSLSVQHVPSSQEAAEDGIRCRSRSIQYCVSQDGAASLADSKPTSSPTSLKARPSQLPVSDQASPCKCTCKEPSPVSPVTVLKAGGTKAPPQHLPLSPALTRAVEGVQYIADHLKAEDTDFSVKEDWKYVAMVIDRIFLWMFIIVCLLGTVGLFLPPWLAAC
Neuronal acetylcholine receptor; alpha4/beta2, sequence (P12390 whole entry): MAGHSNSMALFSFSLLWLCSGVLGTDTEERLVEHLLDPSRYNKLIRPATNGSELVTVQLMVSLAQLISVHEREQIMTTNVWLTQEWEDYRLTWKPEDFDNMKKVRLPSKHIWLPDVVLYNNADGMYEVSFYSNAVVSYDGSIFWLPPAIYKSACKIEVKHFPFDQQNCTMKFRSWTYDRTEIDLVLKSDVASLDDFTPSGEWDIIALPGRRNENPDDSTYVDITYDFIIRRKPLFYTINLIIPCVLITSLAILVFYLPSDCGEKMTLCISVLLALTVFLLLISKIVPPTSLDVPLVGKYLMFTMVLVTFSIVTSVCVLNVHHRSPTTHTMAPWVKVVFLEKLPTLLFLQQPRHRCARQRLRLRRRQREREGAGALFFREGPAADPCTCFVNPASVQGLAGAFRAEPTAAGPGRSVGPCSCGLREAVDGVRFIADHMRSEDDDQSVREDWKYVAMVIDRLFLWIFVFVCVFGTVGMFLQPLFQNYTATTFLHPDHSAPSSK
Neuronal acetylcholine receptor subunit alpha-7, sequence (Q05941 whole entry): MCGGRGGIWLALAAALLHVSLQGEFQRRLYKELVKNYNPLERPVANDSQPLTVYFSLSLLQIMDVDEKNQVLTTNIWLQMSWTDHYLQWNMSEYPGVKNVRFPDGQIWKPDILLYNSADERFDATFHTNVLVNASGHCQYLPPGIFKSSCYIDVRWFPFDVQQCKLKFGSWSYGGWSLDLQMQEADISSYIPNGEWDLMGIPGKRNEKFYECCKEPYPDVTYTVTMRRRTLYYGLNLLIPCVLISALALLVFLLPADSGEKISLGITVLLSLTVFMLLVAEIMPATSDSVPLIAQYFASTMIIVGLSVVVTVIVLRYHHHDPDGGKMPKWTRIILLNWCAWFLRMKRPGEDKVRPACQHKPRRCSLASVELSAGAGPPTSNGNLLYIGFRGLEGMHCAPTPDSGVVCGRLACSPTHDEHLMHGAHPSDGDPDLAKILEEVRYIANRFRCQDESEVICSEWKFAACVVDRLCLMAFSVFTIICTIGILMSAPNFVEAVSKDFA
Neuronal acetylcholine receptor subunit alpha-7 (Rattus norvegicus), sequence (Q05941 whole entry): as above

## Cc1ccc2oc(N3CCN4CCC3CC4)nc2n1
[1]
  Efficacy: 46%
Rattus norvegicus [2]
  Activity: Active
[3]
  Ki: 13.5 nM
[4]
  Ki: 269 nM
[5]
  EC50: 244 nM
[6]
  Ki: 1350 nM
[7]
  Ki: 5370 nM
[8]
  half-life: > 2 h
[9]
  bioavailability: 73%
[10]
  Ki: 3000 nM
[11]
  ED50: 0.34 mg/kg
Rattus norvegicus [12]
  Activity: Active
Rattus norvegicus [13]
  Activity: Active
Rattus norvegicus [14]
  Activity: Active
Rattus norvegicus [15]
  minimal effective dose: 0.3 mg/kg
Rattus norvegicus [16]
  Activity: Active
